# Measurements from ChEMBL document CHEMBL2010803, “Novel NSAID 1-acyl-4-cycloalkyl/arylsemicarbazides and 1-acyl-5-benzyloxy/hydroxy carbamoylcarbazides as potential anticancer agents and antioxidants” (Eur J Med Chem, 2012).
# The source made the active and inactive calls. The rule behind the calls is not given here.
# Experiments:
# [1] = tested on: Respiratory syncytial virus; assay: Antiviral activity against RSV infected in human cervix carcinoma cells assessed as inhibition of virus-induced cytopathic effect at 0.32 to 100 uM; format: functional, organism-based
# Procedure, shortened: (§1)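 Confluent cell cultures were infected with 100 CCID50 of virus in the presence of test compound at 100, 40, 8, 1.6 and 0.32 μM. Cytopathic effect was scored once it was complete in untreated infected controls.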
# Coxsackievirus B4 [2] = assay: Antiviral activity against Coxsackievirus B4 infected in human cervix carcinoma cells assessed as inhibition of virus-induced cytopathic effect at 0.32 to 100 uM; format: functional, organism-based; procedure, shortened: as §1
# L1210 = assay: Cytostatic activity against mouse L1210 cells after 2 days by coulter counter analysis; format: functional, cell-based; settings: L1210, 48 h
# Procedure, shortened: (§2)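 300,000–500,000 cells/ml mixed 1:1 with compound dilutions and incubated at 37 °C for 2 days (L1210) or 3 days (CEM, HeLa). Cell number counted with a Coulter counter; HeLa trypsinized before counting.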
# CCRF-CEM = assay: Cytostatic activity against human CEM cells after 3 days by coulter counter analysis; format: functional, cell-based; settings: 72 h; procedure, shortened: as §2
# HeLa = assay: Cytostatic activity against human HeLa cells after 3 days by coulter counter analysis; format: functional, cell-based; settings: 72 h; procedure, shortened: as §2
# HCT-116 = assay: Cytostatic activity against human HCT116 cells after 72 hrs by MTT assay; format: functional, cell-based; settings: HCT-116, 72 h
# Procedure, shortened: (§3)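 Monolayers in DMEM with 10% FBS, 2 mM L-glutamine and penicillin/streptomycin, 37 °C, 5% CO2. Seeded at 1–3 × 10^4 cells/ml, then compound added in tenfold dilutions (10⁻⁸–10⁻⁴ M) for 72 h. MTT read at 570 nm; percent growth taken against time-zero and untreated controls. IC50 by linear regression; quadruplicate, at least two experiments.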
# MCF7 = assay: Cytostatic activity against human MCF7 cells after 72 hrs by MTT assay; format: functional, cell-based; settings: MCF7, 72 h; procedure, shortened: as §3
# NCI-H460 = assay: Cytostatic activity against human NCI-H460 cells after 72 hrs by MTT assay; format: functional, cell-based; settings: NCI-H460, 72 h; procedure, shortened: as §3
# Human alphaherpesvirus 1 = assay: Antiviral activity against HSV1 KOS infected in human lung fibroblast assessed as inhibition of virus-induced cytopathic effect at 0.32 to 100 uM; format: functional, organism-based; procedure, shortened: as §1
# Human alphaherpesvirus 2 = assay: Antiviral activity against HSV2 G infected in human lung fibroblast assessed as inhibition of virus-induced cytopathic effect at 0.32 to 100 uM; format: functional, organism-based; settings: strain G; procedure, shortened: as §1
# Vaccinia virus = assay: Antiviral activity against Vaccinia virus infected in human lung fibroblast assessed as inhibition of virus-induced cytopathic effect at 0.32 to 100 uM; format: functional, organism-based; settings: Orthopoxvirus vaccinia
# [3] = tested on: Vesicular stomatitis virus; assay: Antiviral activity against VSV infected in human lung fibroblast assessed as inhibition of virus-induced cytopathic effect at 0.32 to 100 uM; format: functional, organism-based
# Human respirovirus 3 = assay: Antiviral activity against Parainfluenza virus 3 infected in african green monkey Vero cells assessed as inhibition of virus-induced cytopathic effect at 0.32 to 100 uM; format: functional, organism-based; procedure, shortened: as §1
# [4] = tested on: Mammalian orthoreovirus 1; assay: Antiviral activity against Reovirus-1 infected in african green monkey Vero cells assessed as inhibition of virus-induced cytopathic effect at 0.32 to 100 uM; format: functional, organism-based; procedure, shortened: as §1
# Sindbis virus = assay: Antiviral activity against Sindbis virus infected in african green monkey Vero cells assessed as inhibition of virus-induced cytopathic effect at 0.32 to 100 uM; format: functional, organism-based; procedure, shortened: as §1
# Coxsackievirus B4 [5] = assay: Antiviral activity against Coxsackievirus B4 infected in african green monkey Vero cells assessed as inhibition of virus-induced cytopathic effect at 0.32 to 100 uM; format: functional, organism-based; procedure, shortened: as §1
# Punta Toro virus = assay: Antiviral activity against Punta Toro virus infected in african green monkey Vero cells assessed as inhibition of virus-induced cytopathic effect at 0.32 to 100 uM; format: functional, organism-based; procedure, shortened: as §1
# [6] = tested on: Vesicular stomatitis virus; assay: Antiviral activity against Vesicular stomatitis virus infected in human cervix carcinoma cells assessed as inhibition of virus-induced cytopathic effect at 0.32 to 100 uM; format: functional, organism-based
# Procedure, shortened: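 Confluent human cervix carcinoma (HeLa) cultures received 100 CCID50 of VSV together with the compound at 100, 40, 8, 1.6 or 0.32 μM. Cytopathicity was read at the point of full CPE in infected, untreated control wells.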
# Felid alphaherpesvirus 1 = assay: Antiviral activity against Feline herpesvirus infected in feline CRFK cells assessed as inhibition of virus-induced cytopathic effect at 0.32 to 100 uM; format: functional, organism-based; procedure, shortened: as §1
# Feline coronavirus = assay: Antiviral activity against Feline coronavirus infected in feline CRFK cells assessed as inhibition of virus-induced cytopathic effect at 0.32 to 100 uM; format: functional, organism-based; procedure, shortened: as §1
# Influenza A virus [7] = assay: Antiviral activity against Influenza A virus H1N1 infected in MDCK cells assessed as inhibition of virus-induced cytopathic effect at 0.32 to 100 uM; format: functional, organism-based
# Procedure, shortened: (§4)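 Confluent MDCK monolayers were infected in the presence of the compound at 100, 40, 8, 1.6 and 0.32 μM. Viral cytopathicity was scored once it was complete in untreated infected control cultures.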
# Influenza A virus [8] = assay: Antiviral activity against Influenza A virus H3N2 infected in MDCK cells assessed as inhibition of virus-induced cytopathic effect at 0.32 to 100 uM; format: functional, organism-based; procedure, shortened: as §4
# Influenza B virus = assay: Antiviral activity against Influenza B virus infected in MDCK cells assessed as inhibition of virus-induced cytopathic effect at 0.32 to 100 uM; format: functional, organism-based; procedure, shortened: as §4
# [9] = tested on: Human immunodeficiency virus 1; assay: Antiviral activity against HIV1 3B infected in human CEM cells assessed as inhibition of virus-induced CEM giant cell formation at 0.32 to 100 uM after 4 days; format: functional, organism-based; settings: CCRF-CEM
# Procedure, shortened: (§5)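 CEM cells (~3 × 10^5 cells/cm³) exposed to 100 CCID50/ml of virus and seeded into wells holding compound dilutions. Incubated 4 days at 37 °C, then giant cell formation examined microscopically.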
# [10] = tested on: Human immunodeficiency virus 2; assay: Antiviral activity against HIV2 ROD infected in human CEM cells assessed as inhibition of virus-induced CEM giant cell formation at 0.32 to 100 uM after 4 days; format: functional, organism-based; settings: ISOLATE ROD, CCRF-CEM; procedure, shortened: as §5
# [11] = tested on: Radical scavenging activity; assay: Antioxidant activity assessed as DPPH free radical scavenging activity at 100 uM after 20 mins by spectrophotometric analysis; format: functional
# Procedure, shortened: (§6)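 0.05 mM DPPH in absolute ethanol mixed with an equal volume of compound in DMSO (final 100 μM). Shaken and left 20 or 60 min, then absorbance read at 517 nm and percent activity calculated. Three replicates, averaged.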
# [12] = tested on: Radical scavenging activity; assay: Antioxidant activity assessed as DPPH free radical scavenging activity at 100 uM after 60 mins by spectrophotometric analysis; format: functional; procedure, shortened: as §6
# [13] = Antioxidant activity assessed as inhibition of AAPH-induced linoleic acid lipid peroxidation by measuring conjugated diene hydroperoxide level; format: functional; parameters: concentration or dose not given beside the values; settings: dose or concentration not given here
# Procedure, shortened: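 Linoleic acid sodium salt (10 μL of 16 mM) in 0.05 M phosphate buffer pH 7.4 at 37 °C. Oxidation started under air with 50 μL of 40 mM AAPH. Conjugated diene hydroperoxide formation followed as absorbance rise at 234 nm; control contains the same DMSO level. At least triplicate.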
# Glycine max = assay: Inhibition of soybean LOX assessed as conversion of sodium linoleate to 13- hydroperoxylinoleic acid at 100 uM
Compound,inhibition [1],inhibition (Coxsackievirus B4 [2]),IC50 (L1210),IC50 (CCRF-CEM),IC50 (HeLa),IC50 (HCT-116),IC50 (MCF7),IC50 (NCI-H460),inhibition (Human alphaherpesvirus 1),inhibition (Human alphaherpesvirus 2),inhibition (Vaccinia virus),inhibition [3],inhibition (Human respirovirus 3),inhibition [4],inhibition (Sindbis virus),inhibition (Coxsackievirus B4 [5]),inhibition (Punta Toro virus),inhibition [6],inhibition (Felid alphaherpesvirus 1),inhibition (Feline coronavirus),further results
CC(C)Cc1ccc(C(C)C(=O)NNC(=O)NCc2ccccc2)cc1 (stereo unspecified),inactive,inactive,110 µM,74 µM,173 µM,34 µM,29 µM,59 µM,inactive,inactive,inactive,inactive,inactive,inactive,inactive,inactive,inactive,inactive,inactive,inactive,inhibition (Influenza A virus [7]): inactive; inhibition (Influenza A virus [8]): inactive; inhibition (Influenza B virus): inactive; inhibition [9]: inactive; inhibition [10]: inactive; Activity [11]: inactive; Activity [12]: inactive; inhibition [13]: 12%; inhibition (Glycine max): inactive
CC(C(=O)NNC(=O)NNC(=O)NOCc1ccccc1)c1cccc(Cc2ccccc2)c1 (stereo unspecified),inactive,inactive,102 µM,96 µM,76 µM,64 µM,19 µM,> 100 µM,inactive,inactive,inactive,inactive,inactive,inactive,inactive,inactive,inactive,inactive,inactive,inactive,inhibition (Influenza A virus [7]): inactive; inhibition (Influenza A virus [8]): inactive; inhibition (Influenza B virus): inactive; inhibition [9]: inactive; inhibition [10]: inactive; Activity [11]: 10%; Activity [12]: 19%; inhibition [13]: 100%; inhibition (Glycine max): inactive
CC(C(=O)NN)c1cccc(Cc2ccccc2)c1 (stereo unspecified),inactive,inactive,212 µM,150 µM,142 µM,> 100 µM,> 100 µM,> 100 µM,inactive,inactive,inactive,inactive,inactive,inactive,inactive,inactive,inactive,inactive,inactive,inactive,inhibition (Influenza A virus [7]): inactive; inhibition (Influenza A virus [8]): inactive; inhibition (Influenza B virus): inactive; inhibition [9]: inactive; inhibition [10]: inactive; Activity [11]: inactive; Activity [12]: inactive; inhibition [13]: 6%; inhibition (Glycine max): 10%
CC(C)Cc1ccc(C(C)C(=O)NNC(=O)NOCc2ccccc2)cc1 (stereo unspecified),inactive,inactive,192 µM,≥ 250 µM,178 µM,76 µM,50 µM,> 100 µM,inactive,inactive,inactive,inactive,inactive,inactive,inactive,inactive,inactive,inactive,inactive,inactive,inhibition (Influenza A virus [7]): inactive; inhibition (Influenza A virus [8]): inactive; inhibition (Influenza B virus): inactive; inhibition [9]: inactive; inhibition [10]: inactive; Activity [11]: inactive; Activity [12]: inactive; inhibition [13]: 100%; inhibition (Glycine max): inactive
